Calls of active or inactive are those of the source. Unless noted, no cut-off for these calls is given here.
What was measured:
U-937 [1] = assay: Induction of apoptosis in human U937 cells at 25 uM after 30 hrs; type: functional
Procedure, shortened: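 Apoptosis read as caspase 3 activation by FACS, in U937 cells (RPMI, 10% fetal calf serum, 200000 cells/mL) exposed to 25 µM for 30 h.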

U-937 [2] = assay: Inhibition of histone H3R17 methylation in human U937 cells at 50 uM after 24 hrs; type: functional, cell-based
Procedure, shortened: (§1)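 U937 cells treated at 50 µM for 24 h. Histones extracted with Triton buffer, then 0.2 M HCl overnight at 4 °C. 3–10 µg run on 15% SDS-PAGE and immunoblotted with anti-monomethyl-H3K4, monomethyl-H4R3 or dimethyl-H3R17 (1:500, overnight 4 °C), ECL detection. Loading controls: total H4 (H3K4), Ponceau Red (Arg marks).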

[3] = target: T1, Histone-arginine methyltransferase CARM1 (Homo sapiens) (UniProt Q86X55); assay: Inhibition of human recombinant CARM1 assessed as poly(A) binding protein 1 methylation at 100 uM
T1 sequence (whole entry): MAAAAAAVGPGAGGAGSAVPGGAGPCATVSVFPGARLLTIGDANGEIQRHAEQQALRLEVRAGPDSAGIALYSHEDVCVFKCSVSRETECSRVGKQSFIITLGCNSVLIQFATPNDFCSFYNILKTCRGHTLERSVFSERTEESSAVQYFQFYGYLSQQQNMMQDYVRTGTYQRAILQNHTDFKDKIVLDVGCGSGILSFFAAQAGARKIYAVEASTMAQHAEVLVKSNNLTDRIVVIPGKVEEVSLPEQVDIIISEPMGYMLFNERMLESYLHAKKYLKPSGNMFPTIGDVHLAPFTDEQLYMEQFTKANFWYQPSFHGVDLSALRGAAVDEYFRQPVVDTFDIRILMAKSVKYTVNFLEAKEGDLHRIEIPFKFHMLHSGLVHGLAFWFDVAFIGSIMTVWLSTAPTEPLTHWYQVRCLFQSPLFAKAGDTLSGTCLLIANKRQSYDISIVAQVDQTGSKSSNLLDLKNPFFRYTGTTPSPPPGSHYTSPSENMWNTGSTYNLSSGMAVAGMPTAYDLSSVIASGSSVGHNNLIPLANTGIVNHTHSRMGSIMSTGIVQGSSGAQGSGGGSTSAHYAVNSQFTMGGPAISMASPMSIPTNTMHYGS
Procedure, shortened: (§2)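 Recombinant enzymes (0.2 µg) with substrate (0.5 µg: Npl3p for PRMT1, PABP1 for CARM1, histone H3 for SET7), 0.5 µM [3H]AdoMet and 100 µM compound in PBS pH 7.4 with 3.3% v/v DMSO, 90 min at 30 °C. Products separated by 10% SDS-PAGE, transferred to PVDF, detected by fluorography on film overnight.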

[4] = target: T2, NAD-dependent protein deacetylase sirtuin-1 (Homo sapiens) (UniProt Q96EB6); assay: Inhibition of human SIRT1 at 25 uM
T2 sequence (whole entry): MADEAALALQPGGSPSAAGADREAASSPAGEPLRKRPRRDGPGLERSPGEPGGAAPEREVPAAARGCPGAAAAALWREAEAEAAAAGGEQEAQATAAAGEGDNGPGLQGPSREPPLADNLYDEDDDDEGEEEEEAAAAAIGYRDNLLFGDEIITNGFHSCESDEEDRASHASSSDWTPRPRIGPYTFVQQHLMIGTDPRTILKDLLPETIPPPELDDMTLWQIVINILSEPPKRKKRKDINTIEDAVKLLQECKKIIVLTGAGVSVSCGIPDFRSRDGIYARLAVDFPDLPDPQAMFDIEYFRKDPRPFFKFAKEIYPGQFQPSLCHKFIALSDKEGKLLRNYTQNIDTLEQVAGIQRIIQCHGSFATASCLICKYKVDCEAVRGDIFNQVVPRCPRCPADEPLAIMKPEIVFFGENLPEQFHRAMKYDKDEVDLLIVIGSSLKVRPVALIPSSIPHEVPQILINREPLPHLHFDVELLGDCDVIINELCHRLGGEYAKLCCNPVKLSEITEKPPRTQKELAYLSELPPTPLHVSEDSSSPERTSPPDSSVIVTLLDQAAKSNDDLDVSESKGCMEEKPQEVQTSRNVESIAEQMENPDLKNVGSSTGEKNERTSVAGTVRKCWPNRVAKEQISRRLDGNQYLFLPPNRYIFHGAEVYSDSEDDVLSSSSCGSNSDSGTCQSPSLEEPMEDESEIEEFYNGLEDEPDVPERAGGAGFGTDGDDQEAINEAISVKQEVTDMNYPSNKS
Procedure, shortened: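 Fluorescent two-stage assay. SIRT1 (1 U/well) or SIRT2 (5 U/well) with Fluor de Lys-SIRT1/2 substrate, NAD+ and compound at 25 µM, 37 °C for 2 h. Developer II containing nicotinamide then stopped the reaction and generated signal, read at ex 360/em 460 nm.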

RmtA = RmtA (Emericella nidulans, UniProt Q5VLE3); assay: Inhibition of Aspergillus nidulans RmtA
Procedure, shortened: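 Enzyme was GST-RmtA fusion expressed in E. coli BL21 and glutathione-affinity purified (500 ng), preincubated with compound for 15 min at room temperature. Then 20 µg chicken erythrocyte core histones and 0.55 µCi [3H]AdoMet were added, 30 min at 30 °C. Stopped with 25% TCA, filtered, counted by liquid scintillation.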

U-937 [5] = assay: Inhibition of human p300/CBP in U937 cells at 50 uM assessed as histone H3 acetylation; type: cell-based
Procedure, shortened: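 Source was U937 nuclear extract (10 µg per assay) as p300/CBP HAT, with histone H3 substrate and compound at 50 µM or DMSO control for 90 min. Acetyl-H3 detected by indirect ELISA, quantified against acetylated H3 peptide standard curves, […].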

[6] = target: Protein arginine N-methyltransferase 1 (Homo sapiens) (UniProt Q99873); assay: Inhibition of human recombinant PRMT1 assessed as nuclear ribonucleoprotein Npl3p methylation at 100 uM; procedure, shortened: as §2
U-937 [7] = assay: Cell cycle arrest in human U937 cells assessed as accumulation at S phase at 25 uM after 30 hrs; type: functional, cell-based
Procedure, shortened: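 U937 cells in RPMI with 10% fetal calf serum, HEPES and glutamine, kept at 200000 cells/mL; treated at 25 µM for 30 h, then the distribution across cell cycle phases was analysed.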

U-937 [8] = assay: Inhibition of histone H3K4 methylation in human U937 cells at 50 uM after 24 hrs; type: functional, cell-based; procedure, shortened: as §1
U-937 [9] = assay: Induction of granulocytic differentiation in human U937 cells assessed as CD11c expression at 0.5 uM after 30 hrs; type: functional
Procedure, shortened: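 U937 cells treated for 30 h, then stained with PE-conjugated CD11c (PE mouse IgG1 as control) for 30 min at 4 °C in the dark and resuspended in PBS with PI (0.25 µg/mL). Read-out is percent CD11c-positive/PI-negative cells, with dead PI-positive cells excluded. Coloured compounds limited the top dose to 5 µM or lower.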

U-937 [10] = assay: Inhibition of histone H4R3 methylation in human U937 cells at 50 uM after 24 hrs; type: functional, cell-based; procedure, shortened: as §1

Chain of RmtA (Q5VLE3 whole entry, the tested form may be a part): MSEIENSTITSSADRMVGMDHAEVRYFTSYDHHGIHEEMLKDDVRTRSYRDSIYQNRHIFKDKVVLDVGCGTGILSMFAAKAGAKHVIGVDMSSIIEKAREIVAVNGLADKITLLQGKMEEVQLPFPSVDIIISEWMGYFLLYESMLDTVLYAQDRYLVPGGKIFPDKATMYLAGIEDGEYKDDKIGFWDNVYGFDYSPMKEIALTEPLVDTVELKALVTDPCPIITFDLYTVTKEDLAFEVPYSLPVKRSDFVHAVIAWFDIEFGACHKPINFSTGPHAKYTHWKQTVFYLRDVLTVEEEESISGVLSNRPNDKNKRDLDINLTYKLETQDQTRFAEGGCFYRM
Chain of Protein arginine N-methyltransferase 1 (Homo sapiens) (Q99873 whole entry, looked up): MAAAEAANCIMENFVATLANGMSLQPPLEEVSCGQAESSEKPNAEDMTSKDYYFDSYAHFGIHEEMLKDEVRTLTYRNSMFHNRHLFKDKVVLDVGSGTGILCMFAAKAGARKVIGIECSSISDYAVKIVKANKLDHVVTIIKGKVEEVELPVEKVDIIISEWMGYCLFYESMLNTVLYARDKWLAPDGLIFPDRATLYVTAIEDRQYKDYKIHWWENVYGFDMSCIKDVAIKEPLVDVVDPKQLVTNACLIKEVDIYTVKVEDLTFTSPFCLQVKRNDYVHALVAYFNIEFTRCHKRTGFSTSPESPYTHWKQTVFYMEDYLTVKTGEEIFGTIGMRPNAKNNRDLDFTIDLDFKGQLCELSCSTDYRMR

Structure (SMILES): O=C1/C(=C/c2cc(Br)c(O)c(Br)c2)COC/C1=C\c1cc(Br)c(O)c(Br)c1
- Activity (U-937 [1]): 27.9%
- Activity (U-937 [2]): Active
- Activity [3]: Active
- inhibition [4]: 62%
- IC50 (RmtA): 29 µM
- inhibition (U-937 [5]): 61%
- Activity [6]: Active
- Activity (U-937 [7]): Active
- Activity (U-937 [8]): Active
- Activity (U-937 [9]): 59%
- Activity (U-937 [10]): Active

From ChEMBL document CHEMBL1144710, “epigenetic multiple ligands: mixed histone/protein methyltransferase, acetyltransferase, and class III deacetylase (sirtuin) inhibitors” (J Med Chem, 2008)
